The source made the active and inactive calls. The rule behind the calls is not given here.
Assays:
A549 [1] = assay: Antiproliferative activity against human A549 cells after 48 hrs by MTT assay; type: functional, cell-based; conditions: A549, 48 h
Method in brief: (§1)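 MTT assay. Cells were seeded at 5.0 × 10⁴ cells/ml in 100 μL per well and grown 24 h. They were then exposed to a range of concentrations for 48 h. MTT (5 mg/ml) was added for 4 h, the supernatant was removed and DMSO was added. OD was read at 570 nm. Assays were run in triplicate and IC50 is reported as mean ± SD, n = 3.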

HepG2 = assay: Antiproliferative activity against human HepG2 cells after 48 hrs by MTT assay; type: functional, cell-based; conditions: HepG2, 48 h; method in brief: as §1
HOS = assay: Antiproliferative activity against human HOS cells after 48 hrs by MTT assay; type: functional, cell-based; method in brief: as §1
[2] = Drug metabolism in human A549 cells assessed as nitric oxide release at 4 uM measured up to 24 hrs; type: ADME, cell-based; conditions: a549, 24 h
Method in brief: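 A549 cells were seeded at 5.0 × 10⁴ cells/ml in 100 μL wells and grown 24 h at 37 °C. Hybrids were added at 4 μM for varying times, with 24 h used for the full set. NO was measured with a Nitrate/Nitrite assay kit against a standard curve, reading OD at 550 nm. Values are the mean of three independent experiments.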

MCF7 = assay: Antiproliferative activity against human MCF7 cells after 48 hrs by MTT assay; type: functional, cell-based; conditions: MCF7, 48 h; method in brief: as §1
A549 [3] = assay: Induction of apoptosis in human A549 cells assessed as early apoptotic cells at 1.2 uM after 48 hrs by Annexin V-FITC/propidium iodide staining-based flow cytometric analysis (reference value: 0.5%); type: functional
A549 [4] = assay: Induction of apoptosis in human A549 cells assessed as late apoptotic cells at 1.2 uM after 48 hrs by Annexin V-FITC/propidium iodide staining-based flow cytometric analysis (reference value: 0.4%); type: functional
A549 [5] = assay: Induction of apoptosis in human A549 cells assessed as viable cells at 1.2 uM after 48 hrs by Annexin V-FITC/propidium iodide staining-based flow cytometric analysis (reference value: 98.5%); type: functional; conditions: A549, 48 h, read-out: Activity
A549 [6] = assay: Induction of apoptosis in human A549 cells assessed as necrotic cells at 1.2 uM after 48 hrs by Annexin V-FITC/propidium iodide staining-based flow cytometric analysis (reference value: 0.6%); type: functional
[7] = molecular target: Heat shock protein HSP90 (Homo sapiens) (UniProt P07900+P08238); assay: Inhibition of HSP90 in human A549 cells assessed as decrease in Akt phosphorylation at 2.5 uM after 24 hrs by Western blot analysis; type: cell-based

SMILES	IC50 (A549 [1])	IC50 (HepG2)	IC50 (HOS)	Drug metabolism [2]	IC50 (MCF7)	Activity (A549 [3])	Activity (A549 [4])	viability at 1.2 µM (A549 [5])	Activity (A549 [6])	inhibition [7]
CC1=C(O)C(=O)C=C2C1=CC=C1[C@@]2(C)CC[C@@]2(C)[C@@H]3C[C@](C)(C(=O)OCC(C)COc4no[n+]([O-])c4S(=O)(=O)c4ccccc4)CC[C@]3(C)CC[C@]12C (stereo partly specified)	1110 nM	2390 nM	1670 nM	Metabolite_Detected	1490 nM					
CC1=C(O)C(=O)C=C2C1=CC=C1[C@@]2(C)CC[C@@]2(C)[C@@H]3C[C@](C)(C(=O)NCCOc4no[n+]([O-])c4S(=O)(=O)c4ccccc4)CC[C@]3(C)CC[C@]12C	1080 nM	3820 nM	1470 nM	Metabolite_Detected	1520 nM					
CC1=C(O)C(=O)C=C2C1=CC=C1[C@@]2(C)CC[C@@]2(C)[C@@H]3C[C@](C)(C(=O)OCCCCCO[N+](=O)[O-])CC[C@]3(C)CC[C@]12C	5320 nM	3400 nM	2900 nM		3010 nM					
CC1=C(O)C(=O)C=C2C1=CC=C1[C@@]2(C)CC[C@@]2(C)[C@@H]3C[C@](C)(C(=O)OCCCO[N+](=O)[O-])CC[C@]3(C)CC[C@]12C	3220 nM	1850 nM	1370 nM	Metabolite_Detected	2540 nM					
CC1=C(O)C(=O)C=C2C1=CC=C1[C@@]2(C)CC[C@@]2(C)[C@@H]3C[C@](C)(C(=O)OCCCOc4no[n+]([O-])c4S(=O)(=O)c4ccccc4)CC[C@]3(C)CC[C@]12C	2890 nM	4530 nM	1870 nM		2120 nM					
CC1=C(O)C(=O)C=C2C1=CC=C1[C@@]2(C)CC[C@@]2(C)[C@@H]3C[C@](C)(C(=O)O)CC[C@]3(C)CC[C@]12C [CELASTROL]	1430 to 1570 nM	1620 nM	930 nM		1560 nM	7.8%	11.2%	75.8%	5.2%	Active
CC1=C(O)C(=O)C=C2C1=CC=C1[C@@]2(C)CC[C@@]2(C)[C@@H]3C[C@](C)(C(=O)OCCCCCCO[N+](=O)[O-])CC[C@]3(C)CC[C@]12C	3670 nM	4710 nM	3360 nM		3170 nM					
